Source: PubChem BioAssay
Most compounds without a hit are left out; they make up all but 2.9% or so of the library.
SF1 activator = SF-1 (human) activation. Q13285. CHO-K1 Gal4-SF-1 LBD luciferase reporter; % increase over DMSO SF-1-specific signal. activation, % at 10 µM. 1.9% of 65,000 active. AID 522;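 active means activation above the mean activation of all tested compounds plus 3 SD, cut at about 50% in these data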
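Compound – one dose, 10 µM compound, 1% DMSO · Test system – transient Gal4-SF-1 LBD reporter, CHO-K1 · Input – 4,000 cells in each well · Read-out basis – percent activation relative to DMSO median and mock-transfected background · Replicates – single measurement per compound · Technique – steady-glow luciferase luminescence, read after 15 min reagent incubation · Timing – 20 h compound treatment, 37 °C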
RORA act = activators of human nuclear receptor RORA; AID 560; CHO-K1 Gal4-RORA LBD luciferase reporter, luminescence; percent increase over mock-subtracted basal signal; 1.5% of 65,000 active; activation, % at 10 µM;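 active means activation above the mean of all tested compounds plus 3 SD, cut at about 49% in these data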;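 further: 0% = DMSO-treated RORA cells and 100% = added signal equal to DMSO minus mock-transfected cells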
PKA inh = inhibitors of human protein kinase A | PKA Kemptide phosphorylation, Kinase-Glo ATP luminescence | inhibition, % at 6 µM | 0.1% of 65,000 active | P17612;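 active means inhibition above the screen-wide mean inhibition plus 3 SD, cut at about 21% in these data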
ROCK2 blocker = blocks human Rho kinase 2 activity | O75116 | purified ROCK2, Kinase-Glo ATP depletion luminescence | inhibition, % at 6 µM | 0.35% of 60,000 active | AID 604;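 active means inhibition above the screen-wide mean inhibition plus 3 SD, cut at about 18% in these data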;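 further: plate controls were DMSO wells for no effect and Y-27632 control wells after no-enzyme background subtraction for full effect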
Htt clearance = mutant huntingtin protein clearance; HeLa Exon1htt(103Q)mCFP, aggregate imaging; zero = plate's median compound well; AID 853; 0.42% of 47,000 active; inhibition, % at 1.5 µM;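 active means inhibition of aggregate fluorescence above about 70%, also judged a hit by eye on the cell image, limit read from the data, passing the limit was not always enough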;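 further: cells exposed to compound for three days before fixation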
JNK3 inh = inhibitors of human JNK3 kinase | purified JNK3 kinase activity, HTS | inhibition, % at 8 µM | P53779 | 0.61% of 60,000 active; in the data active means inhibition above about 17%;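 further: 0% = DMSO and 100% = reference inhibitor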
Active calls of the source: *.

How did CN1CCC(O)(c2ccccc2)C(C(=O)c2ccccc2)C1 (configuration not stated) do in these assays?
SF1 activator: -8; RORA act: -3; PKA inh: 13; ROCK2 blocker: 8; JNK3 inh: 2

Results for COc1ccc(N=C2SCCCN2C)cc1 ?
Htt clearance: 25

Results for O=C(c1c[nH]cc1-c1ccccc1)c1cccc2ccccc12 ?
Htt clearance: -10

What do the screens show for `O=C(c1cc2c(s1)-c1ccccc1OC2)N1CCC2(CC1)OCCO2`?
SF1 activator: 61*; RORA act: 54*; PKA inh: 11; ROCK2 blocker: 4; Htt clearance: -40; JNK3 inh: -4

Results for Cc1ccccc1OCCN=Cc1c(O)n(C)c(=O)n(C)c1=O ?
Htt clearance: -16

Results for CC(C)[C@H]1C(=O)N2CCC[C@H]2[C@]2(O)O[C@](NC(=O)[C@@H]3C=C4c5cccc6[nH]cc(c56)C[C@H]4N(C)C3)(C(C)C)C(=O)N12 ?
SF1 activator: 3; RORA act: 8; PKA inh: 4; ROCK2 blocker: 36*; JNK3 inh: -5

Results for Cc1[nH]c2ccccc2c1C1=CCNCC1 ?
SF1 activator: 19; RORA act: -12; PKA inh: 18; ROCK2 blocker: 26*; JNK3 inh: -5

What do the screens show for `CCn1nc(-c2cccs2)nc2c(=O)n(C)c(=O)nc1-2`?
SF1 activator: -96; RORA act: -91; PKA inh: 2; ROCK2 blocker: 69*; JNK3 inh: 47*

What do the screens show for `CCOC(=O)c1c(NC(=O)C(c2ccccc2)c2ccccc2)sc2c1C1CCN2CC1`?
Htt clearance: 75*

Results for CC(C)[C@@]1(NC(=O)[C@@H]2C=C3c4cccc5[nH]cc(c45)C[C@H]3N(C)C2)O[C@@]2(O)[C@@H]3CCCN3C(=O)[C@H](Cc3ccccc3)N2C1=O ?
SF1 activator: 2; RORA act: 20; PKA inh: -6; ROCK2 blocker: 13; JNK3 inh: -6

How did CCOC(=O)c1c(NC(=O)c2c(N)n(CCCOC)c3nc4ccccc4nc23)sc2c1CCCC2 do in these assays?
Htt clearance: 13

Results for Cc1ccc2nc(N3CCC(C(=O)N4CCC5(CC4)OCCO5)CC3)sc2c1 ?
SF1 activator: 74*; RORA act: 30; PKA inh: 4; ROCK2 blocker: 0; Htt clearance: 9; JNK3 inh: 1

How did O=P(NS(=O)(=O)c1ccc(Br)cc1)(Oc1ccccc1)Oc1ccccc1 do in these assays?
Htt clearance: 19

Results for CCCCN1C(=O)C(C2c3ccccc3C(=O)N2Cc2ccccc2)C(=O)NC1=S (configuration not stated) ?
Htt clearance: 18

What do the screens show for `CCCCc1ccc2[nH]cc(CCN)c2c1`?
SF1 activator: -22; RORA act: -8; PKA inh: -2; ROCK2 blocker: -7; Htt clearance: 75*; JNK3 inh: 3

Results for Clc1cccc(Cl)c1C1N2CCCN12 (configuration not stated) ?
Htt clearance: -75

What do the screens show for `CCN1CCC(O)(c2ccccc2)C(C(=O)c2ccccc2)C1` (configuration not stated)?
Htt clearance: 87*

How did CC1(C)CN=C(Nc2nc3ccccc3s2)S1 do in these assays?
SF1 activator: 70*; RORA act: 54*; PKA inh: 0; ROCK2 blocker: 4; JNK3 inh: -1
